Assay results taken from ChEMBL document CHEMBL1128250, “Structure-activity studies of 2,3,4,4a,5,9b-hexahydroindeno[1,2-c]pyridines as antispermatogenic agents for male contraception” (1995).
“And” between values parts separate entries of the source, which are not always exact repeats. Identical values can stand only once.

Tests used:
Mus musculus [1] = test: Effect on left testes body weight single oral dose of 3 mg/kg was given and the change after 3 hr of dosing was observed.; format: functional, Testis
How it was run: (§1)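 Male CD-1 outbred Swiss albino mice, single oral gavage in acetate buffer pH 5 (10 mL/kg), 3, 10 or 30 mg/kg, plus vehicle control. Killed on day 1, 3 or 14 after dosing (times are days, not hours). Testes removed, right and left weighed separately, sectioned for histology and scored on a 0–6 spermatogenic index. Body weight change recorded. Mean ± SEM, n = 5; p < 0.05 versus control.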

Mus musculus [2] = test: Effect on left testes body weight single oral dose of 10 mg/kg was given and the change after 3 hr of dosing was observed.; format: functional, Testis; how it was run: as §1
Mus musculus [3] = test: Effect on spermatogenic index single oral dose of 3 mg/kg was given and the change after 3 hr of dosing was observed.; format: functional; how it was run: as §1
Mus musculus [4] = test: Tested for its effect on mouse testes weight 3 days after single oral dose (30 mg/kg); format: functional, Testis
How it was run: (§2)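 CD-1 outbred Swiss albino male mice, 5 per dose, single gavage on day 0 at 10 mL/kg. Vehicle was 0.15 M acetate buffer pH 5, ethanol/Tween-20/water (3:7:90), or 1% Tween-20 in water. CO2 euthanasia 72 h later. Testes weighed and histologically scored (spermatogenic index 0–6). Values are % reduction versus the assay's vehicle control. Positive control was 30 mg/kg of the parent compound. Significance by Dunnett's one-tailed t-test, p < 0.05.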

Mus musculus [5] = test: Effect on spermatogenic index single oral dose of 30 mg/kg was given and the change after 14 hr of dosing was observed; format: functional; how it was run: as §1
Mus musculus [6] = test: Effect on left testes weight single oral dose of 30 mg/kg was given and the change after 1 hr of dosing was observed.; format: functional, Testis; how it was run: as §1
Mus musculus [7] = test: Tested for its effect on spermatogenic index 3 days after single oral dose (30 mg/kg); format: functional; how it was run: as §2
Mus musculus [8] = test: Tested for its effect on spermatogenic index 3 days after single sub cutaneous dose (10 mg/kg); format: functional
How it was run: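 Single subcutaneous injection, 10 mL/kg, to male CD-1 mice (5 per dose) in ethanol/Tween-20/water (3:7:90, v/v/v) on day 0. Mice were killed at 72 h; testes were weighed and histology scored for spermatogenic index (0–6). Results are % reduction from the vehicle control, with a 30 mg/kg positive control group. Dunnett's one-tailed t-test.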

Mus musculus [9] = test: tested for its effect on spermatogenic index 3 days after single oral dose (3 mg/kg); format: functional
How it was run: (§3)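 Male CD-1 (ICR)BR outbred Swiss albino mice, 5/dose, single oral gavage dose (10 mL/kg) on day 0 in acetate buffer pH 5 or Tween-20-based vehicle; killed 72 h later. Testis cross-sections scored histologically on a 0–6 spermatogenic index (Sertoli only to >100 late spermatids/tubule). Reported as % reduction versus vehicle control; Dunnett's one-tailed t-test.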

Mus musculus [10] = test: Tested for its effect on spermatogenic index 3 days after single oral dose (30 mg/kg),; format: functional; how it was run: as §2
Mus musculus [11] = test: Effect on right testes weight single oral dose of 30 mg/kg was given and the change after 1 hr of dosing was observed; format: functional, Testis; how it was run: as §1
Mus musculus [12] = test: Tested for its effect on spermatogenic index 3 days after single oral dose (90 mg/kg),; format: functional; how it was run: as §2
Mus musculus [13] = test: Effect on right testes weight single oral dose of 30 mg/kg was given and the change after 14 hr of dosing was observed.; format: functional, Testis; how it was run: as §1
Mus musculus [14] = test: Effect on right testes weight single oral dose of 10 mg/kg was given and the change after 3 hr of dosing was observed.; format: functional, Testis; how it was run: as §1
Mus musculus [15] = test: Effect on left testes body weight single oral dose of 10 mg/kg was given and the change after 14 hr of dosing was observed.; format: functional, Testis; how it was run: as §1
Mus musculus [16] = test: Effect on left testes body weight single oral dose of 10 mg/kg was given and the change after 1 h of dosing was observed.; format: functional, Testis; how it was run: as §1
Mus musculus [17] = test: Effect on right testes weight after 1 hr of dosing was observed.; format: functional, Testis; how it was run: as §1
Mus musculus [18] = test: tested for its effect on spermatogenic index 3 days after single oral dose (1 mg/kg); format: functional; how it was run: as §3
Mus musculus [19] = test: Effect on spermatogenic index single oral dose of 3 mg/kg was given and the change after 14 hr of dosing was observed; format: functional; how it was run: as §1
Mus musculus [20] = test: Effect on right testes weight single oral dose of 10 mg/kg was given and the change after 1 hr of dosing was observed.; format: functional, Testis; how it was run: as §1
Mus musculus [21] = test: tested for its effect on spermatogenic index 3 days after single sub cutaneous dose (10 mg/kg); format: functional
How it was run: (§4)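 CD-1 male mice, 5/dose, injected subcutaneously once (10 mL/kg) on day 0 in ethanol/Tween-20/water (3:7:90); vehicle and positive controls included. Killed by CO2 after 72 h; testes weighed and sectioned, with histology scored as a 0–6 spermatogenic index. Both read-outs given as % reduction from control; Dunnett's one-tailed t-test.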

Mus musculus [22] = test: Tested for its effect on mouse testes weight 3 days after single oral dose (90 mg/kg); format: functional, Testis; how it was run: as §2
Mus musculus [23] = test: tested for its effect on testes weight 3 days after single sub cutaneous dose (10 mg/kg); format: functional, Testis; how it was run: as §4
Mus musculus [24] = test: Tested for its effect on mouse testes weight 3 days after single sub cutaneous (10 mg/kg); format: functional, Testis
How it was run: (§5)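 CD-1 outbred Swiss albino male mice, 5 per dose, single subcutaneous injection on day 0 at 10 mL/kg in ethanol/Tween-20/water (3:7:90). Killed 72 h later. Testes weighed and scored for spermatogenic index (0–6). Results are % reduction versus vehicle control. Each assay included a 30 mg/kg positive control. Dunnett's one-tailed t-test, p < 0.05. Oral versus sc route compared by ANOVA.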

Mus musculus [25] = test: Tested for its effect on testes weight 3 days after single oral dose (30 mg/kg); format: functional, Testis; how it was run: as §2
Mus musculus [26] = test: Tested for its effect on testes weight 3 days after single oral dose (90 mg/kg); format: functional, Testis; how it was run: as §2
Mus musculus [27] = species on record: Mus musculus; test: Tested for its effect on spermatogenic index 3 days after single sub cutaneous dose; format: functional; how it was run: as §5
Mus musculus [28] = test: tested for its effect on spermatogenic index 3 days after single oral dose (30 mg/kg); format: functional; how it was run: as §3
Mus musculus [29] = test: tested for its effect on testes weight 3 days after single oral dose (30 mg/kg); format: functional, Testis
How it was run: (§6)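 Male CD-1 (ICR)BR outbred Swiss albino mice, 5/dose, given one oral gavage dose (10 mL/kg) on day 0 in 0.15 M acetate buffer pH 5, ethanol/Tween-20/water (3:7:90), or 1% Tween-20 in water; vehicle and positive-control groups in each assay. Killed by CO2 72 h later; testes weighed. Expressed as % reduction versus vehicle control; Dunnett's one-tailed t-test.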

Mus musculus [30] = test: Tested for its effect on spermatogenic index 3 days after single oral dose (10 mg/kg); format: functional
How it was run: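 Male CD-1 (ICR) mice, 7 weeks old on arrival, 5 per dose, single gavage of 10 mL/kg on day 0. Vehicle was 0.15 M acetate buffer pH 5, ethanol/Tween-20/water 3:7:90, or 1% Tween-20. Mice were killed with CO2 at 72 h and testes weighed and scored for spermatogenic index (0–6 scale). Results are % reduction versus the vehicle control. Dunnett's one-tailed t-test.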

Mus musculus [31] = test: Effect on spermatogenic index single oral dose of 3 mg/kg was given and the change after 1 hr of dosing was observed.; format: functional; how it was run: as §1
Mus musculus [32] = test: tested for its effect on mouse testes weight 3 days after single oral dose (3 mg/kg); format: functional, Testis; how it was run: as §6
Mus musculus [33] = test: Tested for its effect on mouse testes weight 3 days after single oral dose (1 mg/kg); format: functional, Testis; how it was run: as §2
Mus musculus [34] = test: Effect on spermatogenic index single oral dose of 30 mg/kg was given and the change after 3 hr of dosing was observed.; format: functional; how it was run: as §1

Work on CCN1CC[C@H]2[C@H](c3ccc(C)cc3)c3cc(C)ccc3[C@H]2C1.Cl yielded a Testes weight (Mus musculus [1]) of 106.1 mg, a Testes weight (Mus musculus [2]) of 107.8 mg and a Spermatogenic index (Mus musculus [3]) of 5.8. For the same compound, the Reduction (Mus musculus [4]) was 24%, the Spermatogenic index (Mus musculus [5]) was 1.7 and the Testes weight (Mus musculus [6]) was 92.8 mg. For the same compound, the Reduction (Mus musculus [7]) was 50% and 39%, the Reduction (Mus musculus [8]) was 0% and 10% and the Reduction (Mus musculus [9]) was 31%. For the same compound, the Reduction (Mus musculus [10]) was 9%, the Testes weight (Mus musculus [11]) was 93.9 mg and the Reduction (Mus musculus [12]) was 5%. The Testes weight (Mus musculus [13]) was 49.4 mg and 47.1 mg, the Spermatogenic index (Mus musculus [14]) was 5.1 and the Testes weight (Mus musculus [14]) was 112.3 mg. The Testes weight (Mus musculus [15]) was 101.6 mg, the Testes weight (Mus musculus [16]) was 88.5 mg and the “Change in body weight” value (Mus musculus [17]) was 3.22 g. The Reduction (Mus musculus [18]) was 59%, the Spermatogenic index (Mus musculus [19]) was 6 and the Spermatogenic index (Mus musculus [20]) was 4. For the same compound, the Testes weight (Mus musculus [20]) was 88.2 mg, the Reduction (Mus musculus [21]) was 41% and the Reduction (Mus musculus [22]) was 10%. For the same compound, the Reduction (Mus musculus [23]) was 12%, the Reduction (Mus musculus [24]) was -3% and the Reduction (Mus musculus [25]) was 10%. The Reduction (Mus musculus [26]) was 4%, the Reduction (Mus musculus [27]) was 0% and the Reduction (Mus musculus [28]) was 62%. The Reduction (Mus musculus [29]) was 43%, the Reduction (Mus musculus [30]) was 31% and the Spermatogenic index (Mus musculus [31]) was 6. For the same compound, the Reduction (Mus musculus [32]) was 13%, the Reduction (Mus musculus [33]) was 11% and the Spermatogenic index (Mus musculus [34]) was 3.
